Experimental data from ChEMBL document CHEMBL2434891, “Design, synthesis, and in vitro cancer cell growth inhibition evaluation and antimalarial testing of trioxanes installed in cyclic 2-enoate substructures” (Eur J Med Chem, 2013).

Tests used:
MCF7 = assay: Cytotoxicity against human MCF7 cells after 72 hrs by SRB assay; format: functional; conditions: MCF7, 72 h
DMS-114 = assay: Cytotoxicity against human DMS114 cells after 72 hrs by SRB assay; format: functional; conditions: DMS-114, 72 h
ACHN = assay: Cytotoxicity against human ACHN cells after 72 hrs by SRB assay; format: functional
A549 = assay: Cytotoxicity against human A549 cells after 72 hrs by SRB assay; format: functional, cell-based; conditions: A549, 72 h
In short: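 Adherent cells grown at 37 °C and 5% CO2. Seeded at 1×10^4/well 24 h before dosing, then 72 h at 10–0.01 µg/mL final. Fixed with cold 50% TCA, stained with 0.4% SRB, dye extracted in 10 mM Tris, read at 540 nm.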

NCI-H522 = assay: Cytotoxicity against human NCI-H522 cells after 72 hrs by SRB assay; format: functional; conditions: NCI-H522, 72 h
SF-295 = assay: Cytotoxicity against human SF295 cells after 72 hrs by SRB assay; format: functional; conditions: SF-295, 72 h
SNB-75 = assay: Cytotoxicity against human SNB75 cells after 72 hrs by SRB assay; format: functional; conditions: SNB-75, 72 h
HCC 2998 = assay: Cytotoxicity against human HCC2998 cells after 72 hrs by SRB assay; format: functional; conditions: HCC 2998, 72 h
MV4-11 = assay: Antiproliferative activity against human MV4-11 cells after 72 hrs by MTT assay; format: functional, cell-based; conditions: MV4-11, 72 h
SK-OV-3 = assay: Cytotoxicity against human SKOV3 cells after 72 hrs by SRB assay; format: functional; conditions: SK-OV-3, 72 h
OVCAR-5 = assay: Cytotoxicity against human OVCAR5 cells after 72 hrs by SRB assay; format: functional; conditions: OVCAR-5, 72 h
OVCAR-4 = assay: Cytotoxicity against human OVCAR4 cells after 72 hrs by SRB assay; format: functional; conditions: OVCAR-4, 72 h
MKN-45 = assay: Cytotoxicity against human MKN45 cells after 72 hrs by SRB assay; format: functional; conditions: MKN-45, 72 h
SF-268 = assay: Cytotoxicity against human SF268 cells after 72 hrs by SRB assay; format: functional; conditions: SF-268, 72 h
KM12 = assay: Cytotoxicity against human KM12 cells after 72 hrs by SRB assay; format: functional; conditions: KM12, 72 h
LOX IMVI = assay: Cytotoxicity against human LOXIMVI cells after 72 hrs by SRB assay; format: functional
OVCAR-8 = assay: Cytotoxicity against human OVCAR8 cells after 72 hrs by SRB assay; format: functional; conditions: OVCAR-8, 72 h
MKN-7 = assay: Cytotoxicity against human MKN7 cells after 72 hrs by SRB assay; format: functional; conditions: MKN-7, 72 h
OVCAR-3 = assay: Cytotoxicity against human OVCAR3 cells after 72 hrs by SRB assay; format: functional; conditions: OVCAR-3, 72 h
[1] = Cytotoxicity against human HBC5 cells after 72 hrs by SRB assay; format: functional; conditions: HBC5, 72 h
PC-3 = assay: Cytotoxicity against human PC3 cells after 72 hrs by SRB assay; format: functional; conditions: PC-3, 72 h
MKN-74 = assay: Cytotoxicity against human MKN74 cells after 72 hrs by SRB assay; format: functional; conditions: MKN-74, 72 h
St-4 = assay: Cytotoxicity against human St-4 cells after 72 hrs by SRB assay; format: functional; conditions: St-4, 72 h
SNB-78 = assay: Cytotoxicity against human SNB78 cells after 72 hrs by SRB assay; format: functional; conditions: SNB-78, 72 h
SF-539 = assay: Cytotoxicity against human SF539 cells after 72 hrs by SRB assay; format: functional; conditions: SF-539, 72 h
HT-29 = assay: Cytotoxicity against human HT-29 cells after 72 hrs by SRB assay; format: functional; conditions: HT-29, 72 h
[2] = Cytotoxicity against human BSY1 cells after 72 hrs by SRB assay; format: functional; conditions: BSY-1, 72 h
NCI-H23 = assay: Cytotoxicity against human NCI-H23 cells after 72 hrs by SRB assay; format: functional; conditions: NCI-H23, 72 h
[3] = read-out: LC50 (the source's name)
[4] = read-out: pLC50 (the source's name) (converted)

Structure (SMILES): COc1ccc(C2O[C@]34CC(c5cccc(Cl)c5)OC(=O)C3=C[C@@]2(C)OO4)cc1 (some centres not stated)
- TGI (MCF7): 27 µM
- GI50 (MCF7; read-out: GI50): 11 µM
- CC50 (MCF7; [3]): 69 µM
- GI50 (MCF7; read-out: pGI50 (converted)): 10 µM
- CC50 (MCF7; [4]): 87.1 µM
- TGI (DMS-114): 36 µM
- GI50 (DMS-114; read-out: GI50): 14 µM
- CC50 (DMS-114; [3]): 92 µM
- GI50 (DMS-114; read-out: pGI50 (converted)): 4.47 µM
- CC50 (DMS-114; [4]): 95.5 µM
- TGI (ACHN): 29 µM
- GI50 (ACHN; read-out: GI50): 16 µM
- CC50 (ACHN; [3]): 55 µM
- GI50 (ACHN; read-out: pGI50 (converted)): 15.5 µM
- CC50 (ACHN; [4]): 56.2 µM
- IC50 (A549): 10.2 µM
- TGI (A549): 38 µM
- GI50 (A549; read-out: GI50): 18 µM
- CC50 (A549; [3]): 78 µM
- GI50 (A549; read-out: pGI50 (converted)): 17.8 µM
- CC50 (A549; [4]): 77.6 µM
- TGI (NCI-H522): 8.6 µM
- GI50 (NCI-H522; read-out: GI50): 2.7 µM
- CC50 (NCI-H522; [3]): 100 µM
- GI50 (NCI-H522; read-out: pGI50 (converted)): 2 µM
- CC50 (NCI-H522; [4]): 22.4 µM
- TGI (SF-295): 33 µM
- GI50 (SF-295; read-out: GI50): 18 µM
- CC50 (SF-295; [3]): 62 µM
- GI50 (SF-295; read-out: pGI50 (converted)): 18.2 µM
- CC50 (SF-295; [4]): 60.3 µM
- TGI (SNB-75): 28 µM
- GI50 (SNB-75; read-out: GI50): 12 µM
- CC50 (SNB-75; [3]): 67 µM
- GI50 (SNB-75; read-out: pGI50 (converted)): 12.3 µM
- CC50 (SNB-75; [4]): 63.1 µM
- TGI (HCC 2998): 30 µM
- GI50 (HCC 2998; read-out: GI50): 15 µM
- CC50 (HCC 2998; [3]): 62 µM
- GI50 (HCC 2998; read-out: pGI50 (converted)): 6.31 µM
- CC50 (HCC 2998; [4]): 61.7 µM
- IC50 (MV4-11): 0.549 µM
- TGI (SK-OV-3): 29 µM
- GI50 (SK-OV-3; read-out: GI50): 16 µM
- CC50 (SK-OV-3; [3]): 54 µM
- GI50 (SK-OV-3; read-out: pGI50 (converted)): 19.1 µM
- CC50 (SK-OV-3; [4]): 58.9 µM
- TGI (OVCAR-5): 17 µM
- GI50 (OVCAR-5; read-out: GI50): 5.3 µM
- CC50 (OVCAR-5; [3]): 42 µM
- GI50 (OVCAR-5; read-out: pGI50 (converted)): 2.75 µM
- CC50 (OVCAR-5; [4]): 26.3 µM
- TGI (OVCAR-4): 24 µM
- GI50 (OVCAR-4; read-out: GI50): 9.2 µM
- CC50 (OVCAR-4; [3]): 59 µM
- GI50 (OVCAR-4; read-out: pGI50 (converted)): 1.55 µM
- CC50 (OVCAR-4; [4]): 41.7 µM
- TGI (MKN-45): 31 µM
- GI50 (MKN-45; read-out: GI50): 14 µM
- CC50 (MKN-45; [3]): 68 µM
- GI50 (MKN-45; read-out: pGI50 (converted)): 15.5 µM
- CC50 (MKN-45; [4]): 57.5 µM
- TGI (SF-268): 41 µM
- GI50 (SF-268; read-out: GI50): 18 µM
- CC50 (SF-268; [3]): 94 µM
- GI50 (SF-268; read-out: pGI50 (converted)): 13.8 µM
- CC50 (SF-268; [4]): 91.2 µM
- TGI (KM12): 51 µM
- GI50 (KM12; read-out: GI50): 25 µM
- CC50 (KM12; [3]): 100 µM
- GI50 (KM12; read-out: pGI50 (converted)): 17.8 µM
- CC50 (KM12; [4]): 85.1 µM
- TGI (LOX IMVI): 12 µM
- GI50 (LOX IMVI; read-out: GI50): 3.1 µM
- CC50 (LOX IMVI; [3]): 60 µM
- GI50 (LOX IMVI; read-out: pGI50 (converted)): 2.04 µM
- CC50 (LOX IMVI; [4]): 7.59 µM
- TGI (OVCAR-8): 41 µM
- GI50 (OVCAR-8; read-out: GI50): 12 µM
- CC50 (OVCAR-8; [3]): 100 µM
- GI50 (OVCAR-8; read-out: pGI50 (converted)): 9.33 µM
- CC50 (OVCAR-8; read-out: pLC50 (converted)): > 100 µM
- TGI (MKN-7): 31 µM
- GI50 (MKN-7; read-out: GI50): 10 µM
- CC50 (MKN-7; [3]): 97 µM
- GI50 (MKN-7; read-out: pGI50 (converted)): 3.47 µM
- CC50 (MKN-7; [4]): 89.1 µM
- TGI (OVCAR-3): 10 µM
- GI50 (OVCAR-3; read-out: GI50): 3.4 µM
- CC50 (OVCAR-3; [3]): 42 µM
- GI50 (OVCAR-3; read-out: pGI50 (converted)): 2.45 µM
- CC50 (OVCAR-3; [4]): 12.6 µM
- TGI [1]: 8 µM
- GI50 ([1]; read-out: GI50): 2.4 µM
- CC50 [1, 3]: 44 µM
- GI50 ([1]; read-out: pGI50 (converted)): 1.95 µM
- CC50 [1, 4]: 8.71 µM
- TGI (PC-3): 28 µM
- GI50 (PC-3; read-out: GI50): 15 µM
- CC50 (PC-3; [3]): 55 µM
- GI50 (PC-3; read-out: pGI50 (converted)): 13.2 µM
- CC50 (PC-3; [4]): 56.2 µM
- TGI (MKN-74): 44 µM
- GI50 (MKN-74; read-out: GI50): 15 µM
- CC50 (MKN-74; [3]): 100 µM
- GI50 (MKN-74; read-out: pGI50 (converted)): 14.1 µM
- CC50 (MKN-74; [4]): 95.5 µM
- TGI (St-4): 47 µM
- GI50 (St-4; read-out: GI50): 19 µM
- CC50 (St-4; [3]): 100 µM
- GI50 (St-4; read-out: pGI50 (converted)): 17.8 µM
- CC50 (St-4; read-out: pLC50 (converted)): > 100 µM
- TGI (SNB-78): 34 µM
- GI50 (SNB-78; read-out: GI50): 14 µM
- CC50 (SNB-78; [3]): 84 µM
- GI50 (SNB-78; read-out: pGI50 (converted)): 12.6 µM
- CC50 (SNB-78; [4]): 91.2 µM
- TGI (SF-539): 23 µM
- GI50 (SF-539; read-out: GI50): 8.4 µM
- CC50 (SF-539; [3]): 55 µM
- GI50 (SF-539; read-out: pGI50 (converted)): 2.75 µM
- CC50 (SF-539; [4]): 13.5 µM
- TGI (HT-29): 48 µM
- GI50 (HT-29; read-out: GI50): 15 µM
- CC50 (HT-29; [3]): 100 µM
- GI50 (HT-29; read-out: pGI50 (converted)): 5.25 µM
- CC50 (HT-29; read-out: pLC50 (converted)): > 100 µM
- TGI [2]: 26 µM
- GI50 ([2]; read-out: GI50): 12 µM
- CC50 [2, 3]: 57 µM
- GI50 ([2]; read-out: pGI50 (converted)): 5.01 µM
- CC50 [2, 4]: 46.8 µM
- TGI (NCI-H23): 40 µM
- GI50 (NCI-H23; read-out: GI50): 18 µM
- CC50 (NCI-H23; [3]): 93 µM
- GI50 (NCI-H23; read-out: pGI50 (converted)): 16.6 µM
- CC50 (NCI-H23; [4]): 79.4 µM
